Results published in PMC12772459 (The Journal of general physiology, 2025).
Where two headings read alike, the source gives them in different places.

What was measured:
GluN1/2A receptors [1] = target: T1, GluN1/2A receptors (Rattus norvegicus, UniProt P35439+Q00959); settings: ref Lotti et al., 2025, cited from earlier work; for Kb: read-out: binding affinity KB
[2] = tested on: NMDA receptor-mediated EPSCs from CA1 pyramidal neurons; type: cell-based, mouse; settings: 3 μM compound, baseline vs following NAM application
How it was run: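 Hippocampal slices from 3–5-week-old male and female C57BL/6J mice, perfused with aCSF at 32 °C. Whole-cell recordings from CA1 cells with Cs-based internal solution at +40 mV. Schaffer collaterals stimulated every 30 s with 10 μM NBQX and 10 μM gabazine. After 5-min baseline, test compound bath-applied at 3 μM. τW from double-exponential fit of deactivation; ratio paired t-test.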

GluN1/2B receptors = GluN1/2B receptors (Rattus norvegicus, UniProt P35439+Q00960); test: Two-electrode voltage-clamp recordings of recombinant GluN1/2B receptors; type: cell-based; settings: for Hill slope nH of inhibition: 0.3 μM glycine, 100 μM glutamate; for selectivity for GluN1/2A over GluN1/2B: glycine concentration close to respective EC50
GluN1/2A receptors [3] = target: T1, GluN1/2A receptors; type: cell-based; settings: for selectivity for GluN1/2A over GluN1/2B-D receptors: in 1 μM glycine; for IC50: read-out: IC50 (95% CI), […] μM glycine
GluN1/2D receptors = GluN1/2D receptors (Rattus norvegicus, UniProt P35439+Q62645); test: Two-electrode voltage-clamp recordings of recombinant GluN1/2D receptors; type: cell-based; settings: for Hill slope nH of inhibition: 0.1 μM glycine, 100 μM glutamate; for selectivity for GluN1/2A over GluN1/2D: glycine concentration close to respective EC50
GluN1/2C receptors = GluN1/2C receptors (Rattus norvegicus, UniProt P35439+Q00961); test: Two-electrode voltage-clamp recordings of recombinant GluN1/2C receptors; type: cell-based; settings: for selectivity for GluN1/2A over GluN1/2C: glycine concentration close to respective EC50
GluN1/2A-I755V = GluN1/2A-I755V (Rattus norvegicus, UniProt P35439+Q00959, I755V); test: Two-electrode voltage-clamp recordings, mutant GluN1/2A-I755V; type: cell-based; settings: 300 μM glutamate
GluN1/2A receptors [4] = target: T1, GluN1/2A receptors; type: cell-based; settings: global non-linear regression of glycine concentration-response data
GluN1/2A-Y754K = GluN1/2A-Y754K (Rattus norvegicus, UniProt P35439+Q00959, Y754K); test: Two-electrode voltage-clamp recordings, mutant GluN1/2A-Y754K; type: cell-based; settings: 300 μM glutamate
GluN1/2A-V783F = GluN1/2A-V783F (Rattus norvegicus, UniProt P35439+Q00959, V783F); test: Two-electrode voltage-clamp recordings, mutant GluN1/2A-V783F; type: cell-based; settings: 0.5 μM glycine; for Hill slope nH of inhibition: 300 μM glutamate; for decrease of potency compared to wild type GluN1/2A: saturating glutamate
GluN1/2A-V783L = GluN1/2A-V783L (Rattus norvegicus, UniProt P35439+Q00959, V783L); test: Two-electrode voltage-clamp recordings, mutant GluN1/2A-V783L; type: cell-based; settings: 0.5 μM glycine; for Hill slope nH of inhibition: 300 μM glutamate; for decrease of potency compared to wild type GluN1/2A: saturating glutamate
GluN1/2A-I755F = GluN1/2A-I755F (Rattus norvegicus, UniProt P35439+Q00959, I755F); test: Two-electrode voltage-clamp recordings, mutant GluN1/2A-I755F; type: cell-based
GluN1/2A-I755V+Y754K = GluN1/2A-I755V+Y754K (Rattus norvegicus, UniProt P35439+Q00959, I755V/Y754K); test: Two-electrode voltage-clamp recordings, mutant GluN1/2A-I755V+Y754K; type: cell-based; settings: 1 μM glycine, 300 μM glutamate
[5] = tested on: triheteromeric GluN1/2A/2B receptors; type: cell-based, rat; settings: 100 μM glutamate; for Hill slope nH of inhibition: 1 μM glycine; for IC50: read-out: IC50 (95% CI), […] μM glycine
GluN1/2A-E789Q = GluN1/2A-E789Q (Rattus norvegicus, UniProt P35439+Q00959, E789Q); test: Two-electrode voltage-clamp recordings, mutant GluN1/2A-E789Q; type: cell-based
GluN1/2A-T797S = GluN1/2A-T797S (Rattus norvegicus, UniProt P35439+Q00959, T797S); test: Two-electrode voltage-clamp recordings, mutant GluN1/2A-T797S; type: cell-based
GluN1/2A-V529I = GluN1/2A-V529I (Rattus norvegicus, UniProt P35439+Q00959, V529I); test: Two-electrode voltage-clamp recordings, mutant GluN1/2A-V529I; type: cell-based
[6] = ref Volkmann et al., 2016; cited from earlier work
GluN1/2A-M788T = GluN1/2A-M788T (Rattus norvegicus, UniProt P35439+Q00959, M788T); test: Two-electrode voltage-clamp recordings, mutant GluN1/2A-M788T; type: cell-based
GluN1/2A-M788I = GluN1/2A-M788I (Rattus norvegicus, UniProt P35439+Q00959, M788I); test: Two-electrode voltage-clamp recordings, mutant GluN1/2A-M788I; type: cell-based
[7] = target: triheteromeric GluN1/2A/2B receptors; settings: read-out: glycine EC50; previously reported; ref Lotti et al., 2025; cited from earlier work
[8] = read-out: IC50 (95% CI), […] μM glycine
[9] = read-out: IC50 (95% CI), […] μM glycine, 300 μM glutamate
[10] = glycine near EC50, saturating glutamate

Chain of GluN1/2A-V783L (Q00959 23-1464 V783L, other chains not shown): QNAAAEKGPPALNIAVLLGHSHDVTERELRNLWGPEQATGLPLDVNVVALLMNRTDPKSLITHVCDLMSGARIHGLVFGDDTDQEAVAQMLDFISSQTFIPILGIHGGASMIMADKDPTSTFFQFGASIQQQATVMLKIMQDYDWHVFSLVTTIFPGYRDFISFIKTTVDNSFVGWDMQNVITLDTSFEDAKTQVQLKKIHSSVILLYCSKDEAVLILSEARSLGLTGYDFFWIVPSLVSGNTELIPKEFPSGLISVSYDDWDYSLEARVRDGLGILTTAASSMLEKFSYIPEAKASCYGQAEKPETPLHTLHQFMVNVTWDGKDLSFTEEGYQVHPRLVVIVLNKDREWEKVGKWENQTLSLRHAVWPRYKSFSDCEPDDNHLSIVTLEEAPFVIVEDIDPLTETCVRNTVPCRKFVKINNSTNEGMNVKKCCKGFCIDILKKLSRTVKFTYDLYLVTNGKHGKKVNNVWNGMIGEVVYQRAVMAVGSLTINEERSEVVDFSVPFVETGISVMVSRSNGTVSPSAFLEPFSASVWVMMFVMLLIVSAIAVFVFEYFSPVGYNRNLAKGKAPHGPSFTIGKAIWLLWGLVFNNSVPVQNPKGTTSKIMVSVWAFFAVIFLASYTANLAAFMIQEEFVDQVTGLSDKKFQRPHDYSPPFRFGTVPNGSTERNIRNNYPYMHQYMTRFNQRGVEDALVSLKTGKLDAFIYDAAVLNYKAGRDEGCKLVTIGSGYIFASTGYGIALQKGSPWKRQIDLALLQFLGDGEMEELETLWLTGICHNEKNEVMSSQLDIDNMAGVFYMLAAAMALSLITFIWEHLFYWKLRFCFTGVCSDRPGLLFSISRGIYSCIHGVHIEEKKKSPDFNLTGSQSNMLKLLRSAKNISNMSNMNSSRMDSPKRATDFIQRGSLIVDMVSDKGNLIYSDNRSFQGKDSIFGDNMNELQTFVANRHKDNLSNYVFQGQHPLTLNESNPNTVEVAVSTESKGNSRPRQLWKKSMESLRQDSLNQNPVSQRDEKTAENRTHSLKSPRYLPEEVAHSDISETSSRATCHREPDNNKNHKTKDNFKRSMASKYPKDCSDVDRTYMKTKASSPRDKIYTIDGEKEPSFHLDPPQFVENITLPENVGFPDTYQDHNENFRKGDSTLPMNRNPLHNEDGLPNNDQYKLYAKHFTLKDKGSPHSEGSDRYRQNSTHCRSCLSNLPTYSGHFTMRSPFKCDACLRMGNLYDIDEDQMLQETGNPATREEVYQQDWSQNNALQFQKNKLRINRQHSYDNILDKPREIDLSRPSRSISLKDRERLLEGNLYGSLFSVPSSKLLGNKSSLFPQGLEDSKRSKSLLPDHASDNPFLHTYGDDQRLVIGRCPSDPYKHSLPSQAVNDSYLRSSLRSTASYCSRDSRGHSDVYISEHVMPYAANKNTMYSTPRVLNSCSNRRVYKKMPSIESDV
Chain of GluN1/2A-V783F (Q00959 23-1464 V783F, other chains not shown): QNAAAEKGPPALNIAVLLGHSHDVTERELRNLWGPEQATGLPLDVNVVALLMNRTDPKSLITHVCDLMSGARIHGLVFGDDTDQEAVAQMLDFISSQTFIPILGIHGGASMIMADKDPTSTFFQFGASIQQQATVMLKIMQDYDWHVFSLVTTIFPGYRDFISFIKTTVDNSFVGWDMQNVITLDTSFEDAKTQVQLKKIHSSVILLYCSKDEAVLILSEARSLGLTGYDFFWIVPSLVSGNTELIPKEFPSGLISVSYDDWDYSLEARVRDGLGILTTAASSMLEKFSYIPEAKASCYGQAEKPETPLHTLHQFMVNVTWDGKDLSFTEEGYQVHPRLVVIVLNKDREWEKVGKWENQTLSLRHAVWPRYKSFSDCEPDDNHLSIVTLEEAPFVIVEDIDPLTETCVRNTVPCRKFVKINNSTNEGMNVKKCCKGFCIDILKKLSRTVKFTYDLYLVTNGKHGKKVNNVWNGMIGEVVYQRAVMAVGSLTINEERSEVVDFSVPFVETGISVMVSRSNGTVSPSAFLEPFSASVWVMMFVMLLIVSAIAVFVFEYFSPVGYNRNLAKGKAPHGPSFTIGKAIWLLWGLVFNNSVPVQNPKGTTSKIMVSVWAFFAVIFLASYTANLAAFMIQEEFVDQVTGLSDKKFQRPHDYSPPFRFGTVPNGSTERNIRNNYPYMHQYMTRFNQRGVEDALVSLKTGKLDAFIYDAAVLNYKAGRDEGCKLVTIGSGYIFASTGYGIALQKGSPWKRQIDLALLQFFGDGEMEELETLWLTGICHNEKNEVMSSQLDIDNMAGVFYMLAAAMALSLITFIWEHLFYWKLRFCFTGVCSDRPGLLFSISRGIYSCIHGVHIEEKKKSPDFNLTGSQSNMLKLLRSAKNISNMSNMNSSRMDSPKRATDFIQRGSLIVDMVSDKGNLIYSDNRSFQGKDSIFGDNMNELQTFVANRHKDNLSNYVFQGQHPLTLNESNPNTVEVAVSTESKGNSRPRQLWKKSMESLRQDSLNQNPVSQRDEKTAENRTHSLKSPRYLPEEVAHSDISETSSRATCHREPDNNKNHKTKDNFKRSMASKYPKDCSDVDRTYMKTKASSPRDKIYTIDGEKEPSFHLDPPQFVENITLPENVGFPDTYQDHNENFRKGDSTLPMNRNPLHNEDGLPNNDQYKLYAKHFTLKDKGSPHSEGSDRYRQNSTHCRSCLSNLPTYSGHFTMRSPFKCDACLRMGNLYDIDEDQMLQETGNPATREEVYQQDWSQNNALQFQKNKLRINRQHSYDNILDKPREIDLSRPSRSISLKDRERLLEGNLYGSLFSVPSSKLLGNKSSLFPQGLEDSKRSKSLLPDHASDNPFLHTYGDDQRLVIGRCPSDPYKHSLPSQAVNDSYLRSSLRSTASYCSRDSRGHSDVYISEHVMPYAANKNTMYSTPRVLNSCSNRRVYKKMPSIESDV
Chain of GluN1/2A-I755F (Q00959 23-1464 I755F, other chains not shown): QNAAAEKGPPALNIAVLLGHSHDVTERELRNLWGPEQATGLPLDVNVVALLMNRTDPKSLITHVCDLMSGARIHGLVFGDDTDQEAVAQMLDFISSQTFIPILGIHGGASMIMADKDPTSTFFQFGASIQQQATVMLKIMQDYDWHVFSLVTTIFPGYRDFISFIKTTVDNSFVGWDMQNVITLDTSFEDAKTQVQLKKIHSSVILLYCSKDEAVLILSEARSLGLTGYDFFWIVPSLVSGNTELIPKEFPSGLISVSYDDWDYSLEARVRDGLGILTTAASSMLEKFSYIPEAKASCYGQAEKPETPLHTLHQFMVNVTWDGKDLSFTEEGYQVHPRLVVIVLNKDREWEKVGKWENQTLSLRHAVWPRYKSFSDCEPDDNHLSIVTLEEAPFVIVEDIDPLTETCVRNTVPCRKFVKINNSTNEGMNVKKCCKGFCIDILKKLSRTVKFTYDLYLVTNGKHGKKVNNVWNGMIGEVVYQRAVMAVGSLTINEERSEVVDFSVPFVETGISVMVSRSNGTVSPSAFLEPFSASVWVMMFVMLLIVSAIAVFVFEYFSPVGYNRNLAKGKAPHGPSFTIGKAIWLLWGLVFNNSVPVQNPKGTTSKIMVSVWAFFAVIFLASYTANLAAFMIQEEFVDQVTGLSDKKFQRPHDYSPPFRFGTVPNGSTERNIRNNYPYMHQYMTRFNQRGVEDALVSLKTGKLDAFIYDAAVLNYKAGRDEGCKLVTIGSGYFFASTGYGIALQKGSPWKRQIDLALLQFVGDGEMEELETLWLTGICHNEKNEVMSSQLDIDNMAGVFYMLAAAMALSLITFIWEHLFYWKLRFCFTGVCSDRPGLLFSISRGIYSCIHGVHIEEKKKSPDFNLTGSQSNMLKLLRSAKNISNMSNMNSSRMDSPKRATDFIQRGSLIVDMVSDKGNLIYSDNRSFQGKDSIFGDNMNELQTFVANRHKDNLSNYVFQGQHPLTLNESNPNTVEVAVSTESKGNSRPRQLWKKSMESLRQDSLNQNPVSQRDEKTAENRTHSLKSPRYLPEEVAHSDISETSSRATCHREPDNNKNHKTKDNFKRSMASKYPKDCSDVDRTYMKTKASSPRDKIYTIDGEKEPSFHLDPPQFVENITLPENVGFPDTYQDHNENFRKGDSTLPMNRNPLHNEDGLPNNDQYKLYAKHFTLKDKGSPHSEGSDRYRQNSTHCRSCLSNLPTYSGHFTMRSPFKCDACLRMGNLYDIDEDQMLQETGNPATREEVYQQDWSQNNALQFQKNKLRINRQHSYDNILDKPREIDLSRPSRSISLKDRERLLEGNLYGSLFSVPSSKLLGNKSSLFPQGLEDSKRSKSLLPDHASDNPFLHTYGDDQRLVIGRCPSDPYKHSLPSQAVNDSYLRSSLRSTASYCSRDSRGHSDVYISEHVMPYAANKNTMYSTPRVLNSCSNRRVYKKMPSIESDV

## Cc1ncc(CNC(=O)c2cnc(CNS(=O)(=O)c3ccc(F)c(Cl)c3)cn2)s1 [MPX-004]
GluN1/2A receptors [1]
  Kb: 9.3 nM
  negative allosteric interaction constant α: 0.0018
[2]
  effect on EPSC decay times (weighted deactivation time constant τW): increases EPSC decay times

## O=C(CSc1nnc(NCc2ccccc2)s1)NCC1CCCCC1 [TCN-213]
GluN1/2B receptors
  Hill slope nH of inhibition: 1.3
  selectivity for GluN1/2A over GluN1/2B: 22 fold
GluN1/2A receptors [3]; 1 μM glycine, 10 μM glutamate
  Hill slope nH of inhibition: 1.1
GluN1/2A receptors [3]; 1 μM glycine, 100 μM glutamate
  Hill slope nH of inhibition: 1.1
GluN1/2A receptors [3]; 30 μM glycine, 300 μM glutamate
  Hill slope nH of inhibition: 1.3
GluN1/2A receptors [3]
  selectivity for GluN1/2A over GluN1/2B-D receptors: > 50 fold
GluN1/2A receptors [3]; 10 μM glutamate
  IC50: 0.96 µM
GluN1/2A receptors [3]; 100 μM glutamate
  IC50: 0.83 µM
GluN1/2D receptors
  Hill slope nH of inhibition: 1.5
  selectivity for GluN1/2A over GluN1/2D: 29 fold
GluN1/2C receptors; 0.3 μM glycine, 100 μM glutamate
  Hill slope nH of inhibition: 1.1
GluN1/2C receptors
  selectivity for GluN1/2A over GluN1/2C: 16 fold
GluN1/2A-I755V; 1 μM glycine
  Hill slope nH of inhibition: 1.1
GluN1/2A-I755V; [8]
  IC50: 1.2 µM
GluN1/2A receptors [4]
  allosteric constant α: 0.043
GluN1/2A-Y754K; 1 μM glycine
  Hill slope nH of inhibition: 1.1
GluN1/2A-Y754K; [8]
  IC50: 1.2 µM
GluN1/2A-V783F
  Hill slope nH of inhibition: 1.1
  decrease of potency compared to wild type GluN1/2A: 2.6 fold
GluN1/2A-V783L
  Hill slope nH of inhibition: 1.1
  decrease of potency compared to wild type GluN1/2A: 4.8 fold
GluN1/2A-I755F; 1 μM glycine, 300 μM glutamate
  Hill slope nH of inhibition: 1.0
GluN1/2A-I755F; glycine EC50 concentration, saturating glutamate
  reduction of potency compared to wild type GluN1/2A: not significantly different
GluN1/2A-I755F; [9]
  IC50: 1.1 µM
GluN1/2A-I755V+Y754K
  Hill slope nH of inhibition: 1.0
[5]
  Hill slope nH of inhibition: 0.9
  IC50: 4 µM

## O=C(NNC(=O)c1ccc(CNS(=O)(=O)c2ccc(F)c(Cl)c2)cc1)c1ccccc1 [TCN-201]
GluN1/2B receptors
  Hill slope nH of inhibition: 1.6
  selectivity for GluN1/2A over GluN1/2B: 30 fold
GluN1/2A-E789Q; 1 μM glycine, 300 μM glutamate
  Hill slope nH of inhibition: 1.3
GluN1/2A-E789Q; [10]
  change of potency compared to wild type GluN1/2A: no significant effects
GluN1/2A-E789Q; [9]
  IC50: 0.078 µM
GluN1/2A-T797S; 1 μM glycine, 300 μM glutamate
  Hill slope nH of inhibition: 1.4
GluN1/2A-T797S; [10]
  decrease of potency compared to wild type GluN1/2A: no significant effects
GluN1/2A-T797S; [9]
  IC50: 0.068 µM
GluN1/2A receptors [3]; 1 μM glycine, 100 μM glutamate
  Hill slope nH of inhibition: 1.2
GluN1/2A receptors [3]
  selectivity for GluN1/2A over GluN1/2B-D receptors: > 50 fold
GluN1/2A receptors [3]; 100 μM glutamate
  IC50: 0.1 µM
GluN1/2D receptors
  Hill slope nH of inhibition: 1.9
  selectivity for GluN1/2A over GluN1/2D: 39 fold
GluN1/2C receptors
  selectivity for GluN1/2A over GluN1/2C: > 50 fold
GluN1/2A-V529I; 1 μM glycine, 300 μM glutamate
  Hill slope nH of inhibition: 1.5
GluN1/2A-V529I; [10]
  decrease of potency compared to wild type GluN1/2A: 1.5 fold
GluN1/2A-V783F
  Hill slope nH of inhibition: 1.1
  decrease of potency compared to wild type GluN1/2A: 1.9 fold
[6]
  blood-brain barrier penetration: lack blood-brain barrier penetration
GluN1/2A-V783L
  Hill slope nH of inhibition: 1.1
  decrease of potency compared to wild type GluN1/2A: 8.1 fold
GluN1/2A receptors [1]
  Kb: 42 nM
  negative allosteric interaction constant α: 0.0032
GluN1/2A-M788T; 0.3 μM glycine, 300 μM glutamate
  Hill slope nH of inhibition: 1.4
GluN1/2A-M788T; [10]
  decrease of potency compared to wild type GluN1/2A: no significant effects
GluN1/2A-M788T; read-out: IC50 (95% CI), 0.3 μM glycine, 300 μM glutamate
  IC50: 140 nM
GluN1/2A-M788I; 1 μM glycine, 300 μM glutamate
  Hill slope nH of inhibition: 1.3
GluN1/2A-M788I; [10]
  decrease of potency compared to wild type GluN1/2A: no significant effects
GluN1/2A-M788I; [9]
  IC50: 0.12 µM
[5]
  Hill slope nH of inhibition: 1.2
  IC50: 0.28 µM

## NCC(=O)O [Glycine]
[7]
  EC50: 990 nM
